# Where “and” joins values, the source holds several entries; their conditions need not be identical. Equal entries are not always repeated.
# Tested on: Fibroblast
# Experiment: Multiplex assay against human fibroblast
# Type: toxicity, cell-based
# In short: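 Compound was added to live cells that had been stained at seeding with Hoechst33342, BioTracker Green Microtubule Cytoskeleton Dye, MitoTracker Red and Annexin V Alexa Fluor 680, and imaging followed on a CQ1 microscope at 37°C and 5% CO2. CellPathfinder machine-learning gating divided cells into Hoechst high-intensity objects or normal cells, normal cells into healthy, pyknosed or fragmented nuclei, and pyknosed cells into mitotic or apoptotic. Tubulin, mitochondrial-mass and membrane-permeability phenotypes are per cents of healthy-nucleus cells.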
# [1] = 12 h, 1 µM, compound concentration 1 uM
# [2] = 12 h, 10 µM, compound concentration 10 uM
# [3] = 24 h, 1 µM, compound concentration 1 uM
# [4] = 24 h, 10 µM, compound concentration 10 uM
# [5] = 48 h, 1 µM, compound concentration 1 uM
# [6] = 48 h, 10 µM, compound concentration 10 uM
compound,measurement,setting,value
Nc1nc(CC(=O)Nc2ccc(CCNC[C@H](O)c3ccccc3)cc2)cs1 [MIRABEGRON],Population Apoptotic (%),[1],53% and 31%
same,Population Fragmented Nuclei (%),[1],19% and 27%
same,Population Healthy Nuclei (%),[1],62% and 52%
same,Population Hoechst High Intensity Objects (%),[1],5% and 4%
same,Population Membrane Permeable-Phenotype (%),[1],0% and 9%
same,Population Mitochondria Different-Phenotype (%),[1],6% and 12%
same,Population Mitotic Cells (%),[1],46% and 68%
same,Population Normal (%),[1],94% and 95%
same,Population Pyknosed Nuclei (%),[1],18% and 19%
same,Population Tubulin-Different-Phenotype (%),[1],25% and 46%
same,Total Cell Count,[1],164 and 189
same,Population Apoptotic (%),[2],46% and 30%
same,Population Fragmented Nuclei (%),[2],15% and 31%
same,Population Healthy Nuclei (%),[2],75% and 41%
same,Population Hoechst High Intensity Objects (%),[2],3% and 5%
same,Population Membrane Permeable-Phenotype (%),[2],0% and 1%
same,Population Mitochondria Different-Phenotype (%),[2],4% and 3%
same,Population Mitotic Cells (%),[2],53% and 69%
same,Population Normal (%),[2],96% and 94%
same,Population Pyknosed Nuclei (%),[2],9% and 27%
same,Population Tubulin-Different-Phenotype (%),[2],19% and 45%
same,Total Cell Count,[2],171 and 137
same,Population Apoptotic (%),[3],59% and 58%
same,Population Fragmented Nuclei (%),[3],17% and 27%
same,Population Healthy Nuclei (%),[3],64% and 57%
same,Population Hoechst High Intensity Objects (%),[3],5%
same,Population Membrane Permeable-Phenotype (%),[3],1% and 9%
same,Population Mitochondria Different-Phenotype (%),[3],4% and 7%
same,Population Mitotic Cells (%),[3],40% and 41%
same,Population Normal (%),[3],94%
same,Population Pyknosed Nuclei (%),[3],18% and 14%
same,Population Tubulin-Different-Phenotype (%),[3],28% and 45%
same,Total Cell Count,[3],156 and 179
same,Population Apoptotic (%),[4],53% and 55%
same,Population Fragmented Nuclei (%),[4],15% and 29%
same,Population Healthy Nuclei (%),[4],75% and 48%
same,Population Hoechst High Intensity Objects (%),[4],2% and 4%
same,Population Membrane Permeable-Phenotype (%),[4],0% and 4%
same,Population Mitochondria Different-Phenotype (%),[4],4% and 6%
same,Population Mitotic Cells (%),[4],46% and 44%
same,Population Normal (%),[4],97% and 95%
same,Population Pyknosed Nuclei (%),[4],8% and 21%
same,Population Tubulin-Different-Phenotype (%),[4],24% and 44%
same,Total Cell Count,[4],181 and 131
same,Population Apoptotic (%),[5],76% and 50%
same,Population Fragmented Nuclei (%),[5],23% and 40%
same,Population Healthy Nuclei (%),[5],60% and 52%
same,Population Hoechst High Intensity Objects (%),[5],7% and 2%
same,Population Membrane Permeable-Phenotype (%),[5],2% and 4%
same,Population Mitochondria Different-Phenotype (%),[5],6% and 10%
same,Population Mitotic Cells (%),[5],23% and 50%
same,Population Normal (%),[5],92% and 97%
same,Population Pyknosed Nuclei (%),[5],15% and 7%
same,Population Tubulin-Different-Phenotype (%),[5],28% and 32%
same,Total Cell Count,[5],176 and 195
same,Population Apoptotic (%),[6],64% and 75%
same,Population Fragmented Nuclei (%),[6],18% and 39%
same,Population Healthy Nuclei (%),[6],74% and 48%
same,Population Hoechst High Intensity Objects (%),[6],4% and 3%
same,Population Membrane Permeable-Phenotype (%),[6],0% and 6%
same,Population Mitochondria Different-Phenotype (%),[6],4% and 6%
same,Population Mitotic Cells (%),[6],35% and 25%
same,Population Normal (%),[6],95% and 96%
same,Population Pyknosed Nuclei (%),[6],7% and 12%
same,Population Tubulin-Different-Phenotype (%),[6],21% and 51%
same,Total Cell Count,[6],194 and 132
COc1ccc2c(c1OCc1ccccc1)C[C@@H](C(=O)O)N(C(=O)C(c1ccccc1)c1ccccc1)C2 [OLODANRIGAN],Population Apoptotic (%),[1],46% and 38%
same,Population Fragmented Nuclei (%),[1],17% and 21%
same,Population Healthy Nuclei (%),[1],63% and 50%
same,Population Hoechst High Intensity Objects (%),[1],7% and 1%
same,Population Membrane Permeable-Phenotype (%),[1],1% and 9%
same,Population Mitochondria Different-Phenotype (%),[1],2% and 5%
same,Population Mitotic Cells (%),[1],53% and 61%
same,Population Normal (%),[1],92% and 98%
same,Population Pyknosed Nuclei (%),[1],19% and 27%
same,Population Tubulin-Different-Phenotype (%),[1],29% and 57%
same,Total Cell Count,[1],157 and 154
same,Population Apoptotic (%),[2],31% and 34%
same,Population Fragmented Nuclei (%),[2],11% and 18%
same,Population Healthy Nuclei (%),[2],65% and 54%
same,Population Hoechst High Intensity Objects (%),[2],0% and 5%
same,Population Membrane Permeable-Phenotype (%),[2],1% and 6%
same,Population Mitochondria Different-Phenotype (%),[2],7%
same,Population Mitotic Cells (%),[2],68% and 65%
same,Population Normal (%),[2],99% and 94%
same,Population Pyknosed Nuclei (%),[2],23% and 26%
same,Population Tubulin-Different-Phenotype (%),[2],28% and 46%
same,Total Cell Count,[2],140 and 162
same,Population Apoptotic (%),[3],65% and 38%
same,Population Fragmented Nuclei (%),[3],18% and 21%
same,Population Healthy Nuclei (%),[3],66% and 53%
same,Population Hoechst High Intensity Objects (%),[3],6% and 2%
same,Population Membrane Permeable-Phenotype (%),[3],0% and 9%
same,Population Mitochondria Different-Phenotype (%),[3],1% and 7%
same,Population Mitotic Cells (%),[3],34% and 61%
same,Population Normal (%),[3],93% and 97%
same,Population Pyknosed Nuclei (%),[3],15% and 25%
same,Population Tubulin-Different-Phenotype (%),[3],26% and 46%
same,Total Cell Count,[3],159 and 146
same,Population Apoptotic (%),[4],53% and 58%
same,Population Fragmented Nuclei (%),[4],10% and 17%
same,Population Healthy Nuclei (%),[4],68% and 62%
same,Population Hoechst High Intensity Objects (%),[4],2% and 3%
same,Population Membrane Permeable-Phenotype (%),[4],1% and 4%
same,Population Mitochondria Different-Phenotype (%),[4],3% and 4%
same,Population Mitotic Cells (%),[4],46% and 41%
same,Population Normal (%),[4],97% and 96%
same,Population Pyknosed Nuclei (%),[4],21% and 19%
same,Population Tubulin-Different-Phenotype (%),[4],21% and 50%
same,Total Cell Count,[4],136 and 153
same,Population Apoptotic (%),[5],42% and 41%
same,Population Fragmented Nuclei (%),[5],27% and 31%
same,Population Healthy Nuclei (%),[5],58% and 52%
same,Population Hoechst High Intensity Objects (%),[5],3% and 1%
same,Population Membrane Permeable-Phenotype (%),[5],0% and 1%
same,Population Mitochondria Different-Phenotype (%),[5],2% and 4%
same,Population Mitotic Cells (%),[5],57% and 58%
same,Population Normal (%),[5],96% and 98%
same,Population Pyknosed Nuclei (%),[5],14% and 15%
same,Population Tubulin-Different-Phenotype (%),[5],20% and 40%
same,Total Cell Count,[5],154 and 156
same,Population Apoptotic (%),[6],57% and 61%
same,Population Fragmented Nuclei (%),[6],15% and 29%
same,Population Healthy Nuclei (%),[6],69% and 58%
same,Population Hoechst High Intensity Objects (%),[6],5% and 7%
same,Population Membrane Permeable-Phenotype (%),[6],1% and 3%
same,Population Mitochondria Different-Phenotype (%),[6],5%
same,Population Mitotic Cells (%),[6],42% and 38%
same,Population Normal (%),[6],94% and 92%
same,Population Pyknosed Nuclei (%),[6],15% and 12%
same,Population Tubulin-Different-Phenotype (%),[6],27% and 45%
same,Total Cell Count,[6],146 and 163
